Measurements: PMC4410353 (Journal of nuclear medicine : official publication, Society …, 2009)

Experiment: 3-T MRI of gadofluorine M uptake in atherosclerotic-like lesions
Format: in vivo, rabbit
Details: T1-weighted MRI 1 h after i.v. 0.5 μmol/kg
Method in brief: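 Rabbits had right femoral artery injury by air desiccation, then balloon angioplasty. The contralateral uninjured femoral artery served as control. Rabbits were imaged at 4–6 wk post-desiccation (n = 9), 3 wk post-angioplasty (n = 6) and 4 wk later (n = 4). 3-T T1-weighted turbo-spin-echo imaging (TR/TE 600/12 ms) was run 1 h after i.v. non-receptor-specific plaque-targeting contrast agent.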

With `CC(C(=O)NCC(=O)NCCCC[C@H](NC(=O)CO[C@H]1O[C@H](CO)[C@@H](O)[C@H](O)[C@@H]1O)C(=O)N1CCN(S(=O)(=O)C(F)(F)C(F)(F)C(F)(F)C(F)(F)C(F)(F)C(F)(F)C(F)(F)C(F)(F)F)CC1)N1CCN(CC(=O)O)CCN(CC(=O)O)CCN(CC(=O)O)CC1` (some centres unmarked) [gadofluorine M] the “MRI uptake in control arteries” value was “no gadofluorine M uptake” and the “MRI signal / uptake in injured vessels” value (all rabbits at all TPs) was “increased signal”.
